{"source": "paper PMC6980386", "about": "(Traffic (Copenhagen, Denmark), 2019)", "key": {"FL huCD4 A17V": {"target": "FL huCD4 A17V (Homo sapiens, UniProt P01730, A17V)", "assay": "CADA down-modulation of cellular huCD4", "format": "cell-based", "in_short": "(§1)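 HEK293T cells, seeded overnight in DMEM with 10% serum, 1 mM sodium pyruvate and 0.075% NaHCO₃, were lipofected with full-length human CD4 (WT or mutant). Test compound in DMSO was added 6 h post-transfection as 1:5 serial dilutions (50–0.016 μM) for 48 h. Surface CD4 was stained with FITC/APC anti-CD4 (SK3) and read by flow cytometry. IC50 is 50% of the untreated signal, from four-parameter fits of ≥3 replicate experiments. FC is mutant/WT mean IC50.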"}, "FL huCD4 V29A": {"target": "FL huCD4 V29A (Homo sapiens, UniProt P01730, V29A)", "assay": "CADA down-modulation of cellular huCD4", "format": "cell-based", "in_short": "as §1"}, "huCD4_1–32-YFP V13A": {"target": "huCD4_1–32-YFP V13A (Homo sapiens, UniProt P01730, V13A)", "assay": "CADA inhibition of huCD4_1–32-YFP secretion", "format": "cell-based", "in_short": "(§2)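 HEK293T cells were grown in DMEM with 10% FBS and 10 mM HEPES, seeded and left to adhere overnight, then transiently transfected with plasmid by Lipofectamine. Test compound was added 6 h after transfection as a 1:5 serial dilution (50 to 0.016 μM) for 48 h. Secreted YFP in the supernatant was captured on GFP-Trap magnetic beads for 1 h, washed with PBS and measured by flow cytometry. IC50 is the concentration that halves the signal relative to the untreated control, taken from a four-parameter fit of at least three replicate experiments. FC is the mutant mean IC50 divided by the WT mean IC50.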"}, "huCD4_1–32-YFP Q24A": {"target": "huCD4_1–32-YFP Q24A (Homo sapiens, UniProt P01730, Q24A)", "assay": "CADA inhibition of huCD4_1–32-YFP secretion", "format": "cell-based", "in_short": "as §2"}, "huCD4_1–32-YFP L30A": {"target": "huCD4_1–32-YFP L30A (Homo sapiens, UniProt P01730, L30A)", "assay": "CADA inhibition of huCD4_1–32-YFP secretion", "format": "cell-based", "in_short": "as §2"}, "FL huCD4 K32A": {"target": "FL huCD4 K32A (Homo sapiens, UniProt P01730, K32A)", "assay": "CADA down-modulation of cellular huCD4", "format": "cell-based", "details": "read-out: Cellular huCD4 IC50 (μM) Mean, HEK293T, CADA 48h", "in_short": "as §1"}, "FL huCD4 P6A": {"target": "FL huCD4 P6A (Homo sapiens, UniProt P01730, P6A)", "assay": "CADA down-modulation of cellular huCD4", "format": "cell-based", "in_short": "as §1"}, "FL huCD4 L30A": {"target": "FL huCD4 L30A (Homo sapiens, UniProt P01730, L30A)", "assay": "CADA down-modulation of cellular huCD4", "format": "cell-based", "in_short": "as §1"}, "huCD4_1–32-YFP V5A": {"target": "huCD4_1–32-YFP V5A (Homo sapiens, UniProt P01730, V5A)", "assay": "CADA inhibition of huCD4_1–32-YFP secretion", "format": "cell-based", "in_short": "as §2"}, "FL huCD4 V13L;A17L": {"target": "FL huCD4 V13L;A17L (Homo sapiens, UniProt P01730, A17L/V13L)", "assay": "CADA down-modulation of cellular huCD4", "format": "cell-based", "details": "HEK293T, 48h", "in_short": "as §1"}, "huCD4_1–32-YFP A17V": {"target": "huCD4_1–32-YFP A17V (Homo sapiens, UniProt P01730, A17V)", "assay": "CADA inhibition of huCD4_1–32-YFP secretion", "format": "cell-based", "in_short": "(§3)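 HEK293T cells were lipofected with human CD4 residues 1–32 fused to the N-terminus of YFP (secreted, no membrane anchor). Test compound was added 6 h post-transfection as 1:5 serial dilutions (50–0.016 μM) for 48 h. Supernatant was captured on GFP-Trap magnetic beads for 1 h, washed in PBS, and YFP was read by flow cytometry. IC50 is 50% of the untreated control, from four-parameter fits of ≥3 replicate experiments. FC is mutant/WT mean IC50.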"}, "huCD4_1–32-YFP L16A": {"target": "huCD4_1–32-YFP L16A (Homo sapiens, UniProt P01730, L16A)", "assay": "CADA inhibition of huCD4_1–32-YFP secretion", "format": "cell-based", "in_short": "as §2"}, "huCD4_1–32-YFP P6A": {"target": "huCD4_1–32-YFP P6A (Homo sapiens, UniProt P01730, P6A)", "assay": "CADA inhibition of huCD4_1–32-YFP secretion", "format": "cell-based", "in_short": "as §2"}, "FL huCD4 F7A": {"target": "FL huCD4 F7A (Homo sapiens, UniProt P01730, F7A)", "assay": "CADA down-modulation of cellular huCD4", "format": "cell-based", "in_short": "as §1"}, "FL huCD4 A22V": {"target": "FL huCD4 A22V (Homo sapiens, UniProt P01730, A22V)", "assay": "CADA down-modulation of cellular huCD4", "format": "cell-based", "in_short": "as §1"}, "bovine pre-prolactin": {"system": "bovine pre-prolactin", "details": "cited from earlier work"}, "huCD4_1–32-YFP T23A": {"target": "huCD4_1–32-YFP T23A (Homo sapiens, UniProt P01730, T23A)", "assay": "CADA inhibition of huCD4_1–32-YFP secretion", "format": "cell-based", "in_short": "as §2"}, "FL huCD4 R8E": {"target": "FL huCD4 R8E (Homo sapiens, UniProt P01730, R8E)", "assay": "CADA down-modulation of cellular huCD4", "format": "cell-based", "details": "HEK293T, 48h", "in_short": "as §1"}, "huCD4_1–32-YFP L11A": {"target": "huCD4_1–32-YFP L11A (Homo sapiens, UniProt P01730, L11A)", "assay": "CADA inhibition of huCD4_1–32-YFP secretion", "format": "cell-based", "in_short": "as §2"}, "huCD4_1–32-YFP F7A": {"target": "huCD4_1–32-YFP F7A (Homo sapiens, UniProt P01730, F7A)", "assay": "CADA inhibition of huCD4_1–32-YFP secretion", "format": "cell-based", "in_short": "as §3"}, "FL huCD4 H9A": {"target": "FL huCD4 H9A (Homo sapiens, UniProt P01730, H9A)", "assay": "CADA down-modulation of cellular huCD4", "format": "cell-based", "in_short": "as §1"}, "[1]": {"target": "truncated huCD4 D1D2 P20A (Homo sapiens, UniProt P01730, P20A)", "assay": "Cell-free in vitro translation and translocation", "format": "biochemical", "in_short": "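Truncated huCD4 D1D2 (lacking glycosylation sites and membrane anchor) was made by PCR and transcribed with T7. Proteinase K protection ran 30 min on ice and was quenched with PMSF. Products were separated by SDS-PAGE and imaged by phosphor imaging. The SP-cleaved band was normalised to the matching control. Data are from 2–5 independent experiments, compared with WT by Welch t test.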"}, "FL huCD4 R8K": {"target": "FL huCD4 R8K (Homo sapiens, UniProt P01730, R8K)", "assay": "CADA down-modulation of cellular huCD4", "format": "cell-based", "details": "HEK293T, 48h", "in_short": "as §1"}, "[2]": {"details": "+ less, − more sensitive to CADA"}, "[3]": {"details": "read-out: Cellular huCD4 IC50 (μM) Mean, HEK293T, CADA 48h"}, "[4]": {"details": "read-out: Secreted YFP IC50 (μM) Mean, HEK293T, CADA 48h"}}, "data": [{"smiles": "C=C1CN(S(=O)(=O)c2ccc(C)cc2)CCCN(Cc2ccccc2)CCCN(S(=O)(=O)c2ccc(C)cc2)C1", "note": "[CADA, Cyclotriazadisulfonamide]", "values": [{"measurement": "Cellular huCD4 FC (fold change of mean IC50 relative to WT)", "setting": "FL huCD4 A17V; [2]", "result": "+2.5"}, {"measurement": "IC50", "setting": "FL huCD4 A17V; [3]", "result": 1.33, "unit": "µM"}, {"measurement": "Cellular huCD4 FC (fold change of mean IC50 relative to WT)", "setting": "FL huCD4 V29A; [2]", "result": "+1.2"}, {"measurement": "IC50", "setting": "FL huCD4 V29A; [3]", "result": 0.63, "unit": "µM"}, {"measurement": "Secreted YFP FC (fold change of mean IC50 relative to WT)", "setting": "huCD4_1–32-YFP V13A; [2]", "result": "−2.8"}, {"measurement": "IC50", "setting": "huCD4_1–32-YFP V13A; [4]", "result": 0.46, "unit": "µM"}, {"measurement": "Secreted YFP FC (fold change of mean IC50 relative to WT)", "setting": "huCD4_1–32-YFP Q24A; [2]", "result": "+3.3"}, {"measurement": "IC50", "setting": "huCD4_1–32-YFP Q24A; [4]", "result": 4.22, "unit": "µM"}, {"measurement": "Secreted YFP FC (fold change of mean IC50 relative to WT)", "setting": "huCD4_1–32-YFP L30A; [2]", "result": "−1.2"}, {"measurement": "IC50", "setting": "huCD4_1–32-YFP L30A; [4]", "result": 1.08, "unit": "µM"}, {"measurement": "IC50", "setting": "FL huCD4 K32A", "result": 1.42, "unit": "µM"}, {"measurement": "Cellular huCD4 FC (fold change of mean IC50 relative to WT)", "setting": "FL huCD4 P6A; [2]", "result": "+1.8"}, {"measurement": "IC50", "setting": "FL huCD4 P6A; [3]", "result": 0.96, "unit": "µM"}, {"measurement": "Cellular huCD4 FC (fold change of mean IC50 relative to WT)", "setting": "FL huCD4 L30A; [2]", "result": "+1.6"}, {"measurement": "IC50", "setting": "FL huCD4 L30A; [3]", "result": 0.84, "unit": "µM"}, {"measurement": "Secreted YFP FC (fold change of mean IC50 relative to WT)", "setting": "huCD4_1–32-YFP V5A; [2]", "result": "−3.8"}, {"measurement": "IC50", "setting": "huCD4_1–32-YFP V5A; [4]", "result": 0.33, "unit": "µM"}, {"measurement": "sensitivity to CADA", "setting": "FL huCD4 V13L;A17L", "result": "nearly full resistance to CADA"}, {"measurement": "Secreted YFP FC (fold change of mean IC50 relative to WT)", "setting": "huCD4_1–32-YFP A17V; [2]", "result": ">+39"}, {"measurement": "IC50", "setting": "huCD4_1–32-YFP A17V; [4]", "result": "> 50", "unit": "µM"}, {"measurement": "Secreted YFP FC (fold change of mean IC50 relative to WT)", "setting": "huCD4_1–32-YFP L16A; [2]", "result": "−3.2"}, {"measurement": "IC50", "setting": "huCD4_1–32-YFP L16A; [4]", "result": 0.4, "unit": "µM"}, {"measurement": "Secreted YFP FC (fold change of mean IC50 relative to WT)", "setting": "huCD4_1–32-YFP P6A; [2]", "result": "−2.3"}, {"measurement": "IC50", "setting": "huCD4_1–32-YFP P6A; [4]", "result": 0.55, "unit": "µM"}, {"measurement": "Cellular huCD4 FC (fold change of mean IC50 relative to WT)", "setting": "FL huCD4 F7A; [2]", "result": "−4.2"}, {"measurement": "IC50", "setting": "FL huCD4 F7A; [3]", "result": 0.13, "unit": "µM"}, {"measurement": "Cellular huCD4 FC (fold change of mean IC50 relative to WT)", "setting": "FL huCD4 A22V; [2]", "result": "+1.5"}, {"measurement": "IC50", "setting": "FL huCD4 A22V; [3]", "result": 0.79, "unit": "µM"}, {"measurement": "sensitivity of bovine pre-prolactin to CADA", "setting": "bovine pre-prolactin", "result": "completely resistant to CADA"}, {"measurement": "Secreted YFP FC (fold change of mean IC50 relative to WT)", "setting": "huCD4_1–32-YFP T23A; [2]", "result": "+1.9"}, {"measurement": "IC50", "setting": "huCD4_1–32-YFP T23A; [4]", "result": 2.36, "unit": "µM"}, {"measurement": "sensitivity to CADA", "setting": "FL huCD4 R8E", "result": "reduced sensitivity to CADA"}, {"measurement": "Secreted YFP FC (fold change of mean IC50 relative to WT)", "setting": "huCD4_1–32-YFP L11A; [2]", "result": "−3.3"}, {"measurement": "IC50", "setting": "huCD4_1–32-YFP L11A; [4]", "result": 0.38, "unit": "µM"}, {"measurement": "Secreted YFP FC (fold change of mean IC50 relative to WT)", "setting": "huCD4_1–32-YFP F7A; [2]", "result": "−2.8"}, {"measurement": "IC50", "setting": "huCD4_1–32-YFP F7A; [4]", "result": 0.46, "unit": "µM"}, {"measurement": "Cellular huCD4 FC (fold change of mean IC50 relative to WT)", "setting": "FL huCD4 H9A; [2]", "result": "+1.1"}, {"measurement": "IC50", "setting": "FL huCD4 H9A; [3]", "result": 0.62, "unit": "µM"}, {"measurement": "inhibitory effect of CADA on protein translocation compared to WT", "setting": "[1]; 15 μM CADA", "result": "significantly reduced"}, {"measurement": "effect of CADA on co-translational translocation", "setting": "[1]; increasing doses of CADA", "result": "still responded to CADA, although to a lesser extent as compared to WT huCD4"}, {"measurement": "sensitivity to CADA", "setting": "FL huCD4 R8K", "result": "restored full sensitivity to CADA"}]}]}
